Test [1] deals with binding of BG505 SOSIP.664 trimer to human CCR5. It counts as cell-based, HIV-1. The note with it: Cf2Th/syn-CCR5 canine thymocytes, flow cytometry, dose-response. A digest of the protocol: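 Cf2Th/syn-CCR5 cells were harvested at ~80% confluency with enzyme-free dissociation buffer. His-tagged BG505 SOSIP.664 trimer was preincubated with 2-domain sCD4 for 1 h at 4 °C, treated with test compound across a dose range, then bound to cells for 1 h at 4 °C. After washes, bound trimer was detected with PE anti-His antibody (1 h, 4 °C). Cells were fixed in 2% PFA and analysed by flow cytometry. Anti-CCR5 mAb 2D6 confirmed specificity.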
On the technique in general: A flow cytometer gives signals particle by particle.

The subject of another test is HIV-1 BaL. Nature of the test: Acute HIV-1 infection assay in primary human CD4+ T cells. It counts as cell-based. The note with it: dose-response; for inhibition of HIV-1 BaL infection: cell-free acute infection of primary human CD4+ T cells. A digest of the protocol: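 Peptides were stocked at 10 mg/mL in NH4OH and stored frozen. Cell-free infection of primary human CD4+ T cells used CCR5-tropic HIV-1 BaL. Test peptides were titrated for dose-response, and non-sulfated homologous peptides and a scrambled sulfated control peptide were run in parallel. Cell viability was assessed in a separate assay.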

Test [2] has as its system panel of 12 HIV-1 strains. Nature of the test: Infection of CD4+ T cells by a panel of 12 HIV-1 strains. It counts as cell-based. The conditions noted are these: 50 μM. A digest of the protocol:
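Cell-free infection of purified primary human CD4+ T cells, with each test compound at 50 μM. The panel had eight minimally passaged primary isolates (92US714, 92HT599, 07USLR, 07USPC, 07USSG, subtype B; 97ZA009, 98IN017, subtype C; 93BR019, subtype F) and four laboratory-expanded subtype B strains (BaL, JR-FL, ADA, IIIB). Both CCR5-tropic and CXCR4-using phenotypes were included.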

Test [3] deals with soluble, stabilized gp140 trimer (BG505-SOSIP.664). Nature of the test: SPR of soluble gp140 trimer binding to immobilized V2 peptide. Also noted: species or system HIV-1. The conditions noted are these: SOSIP trimer 12.5-200 nM, absence of the CD4 mimic. A digest of the protocol: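 The sulfated V2 test peptide was immobilized on a CM5 surface. Unliganded BG505 SOSIP.664 trimer (12.5–200 nM; produced in 293FS cells, lectin-affinity and size-exclusion purified) was injected for 2 min at 25 μL/min in HBS with 3 mM EDTA and 0.005% Tween-20, followed by 2 min dissociation. Regeneration used a brief 4.5 M MgCl2 pulse.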

Test [4] has as its system sCD4:gp120 complex (gp120 BaL). Briefly: NMR trNOESY interaction and competition with gp120/sCD4. It counts as binding, HIV-1. The note with it: 2D NOESY, 0.8 mM peptide. A digest of the protocol: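 The tyrosine-sulfated V2 peptide was 15N-labelled at Ala/Ile/Leu/Phe/Val, at 800 μM (0.8 mM). It was incubated 1 h on ice with 20 μM sCD4, 20 μM recombinant gp120 BaL, or both. Samples were exchanged into 20 mM sodium phosphate pH 6.8, 50 mM NaCl, 0.02% azide, 10% D2O. NOESY was run at 30 °C, 600 MHz, with mixing times 100/250/400 ms. For competition, 0.4 mM peptide was used with 0, 0.8 or 1.6 mM unlabelled sulfated CCR5 N-terminal peptide.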

The subject of test [5] is recombinant gp120 (strain BaL). Briefly: SPR of monomeric gp120 binding to immobilized V2 peptide. Also noted: species or system HIV-1. The conditions noted are these: peptide immobilized on CM5, gp120 BaL pre-complexed with CD4-M48U. A digest of the protocol:
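The sulfated V2 test peptide was immobilized on a CM5 chip. Recombinant monomeric gp120 BaL (25–400 nM) was preincubated with a 2-fold molar excess of CD4-M48U […]. It was injected for 2 min at 25 μL/min in HBS with 3 mM EDTA and 0.005% Tween-20, followed by 2 min dissociation. Surfaces were regenerated with 4.5 M MgCl2.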

We go through six substances from paper PMC5006643 (EBioMedicine, 2016).

Where no end group is shown, it is not given here. [ ]: non-standard residue; d: D form. sY = N[C@@H](Cc1ccc(OS(=O)(=O)O)cc1)C(=O)O

Turning to “DPVLEF[sY]KID[sY]IELAVQK [pSCR-Tys, reference compound]”, the “inhibition of binding of sCD4-activated BG505 SOSIP.664 trimer to CCR5” value (from here on “inhibition of binding … to CCR5”) in test [1] is recorded as “limited effects”. In the test with HIV-1 BaL, the “inhibition of HIV-1 BaL infection” value is listed as “did not show significant inhibitory activity”.
KKQKVHALF[sY]KLDIVPIK [pV2αΕ-Tys]: in test [2] (compared to pV2α-Tys), the “relative potency over the strain panel” value is “generally lower potency compared to pV2α-Tys”. Also, in test [2] (purified CD4+ T cells), the “number of resistant HIV-1 strains of 12” value stood at 3.
Regarding KVQKE[sY]ALF[sY]ELDIVPID [pV2α-Tys], the “inhibition of binding … to CCR5” value in test [1] is given as “reduced CCR5 binding of the trimer in a dose-dependent fashion”. Also, the “binding of soluble gp140 trimer to immobilized peptide” value in test [3] is “unable to bind”. Further, the “inhibition of HIV-1 BaL infection” value in the test on HIV-1 BaL is “potently inhibited infection”. Further, the “trNOE signals (binding) with sCD4:gp120 complex” value in test [4] (20 μM sCD4:gp120, 30 °C) was “appearance of numerous NOE crosspeaks”. In addition, in test [4] (gp120 alone), the “trNOE signals (binding) with gp120 alone” value is “small number of weak trNOE crosspeaks”. In test [4] (sCD4 alone), the “trNOE signals (binding) with sCD4 alone” value is given as “no pV2α-Tys trNOEs signals were observed”. Moreover, the ka in test [5] was found to be 48300 M⁻¹ s⁻¹.
Consider “MDYQVSSPI[sY]DIN[sY]YTSEPSQK [pCCR5-Tys, reference compound]”, for which, in test [1], the “inhibition of binding … to CCR5” value is on record as “Dose-dependent inhibitory effect”. Further, in test [2] (purified CD4+ T cells), the “activity against CCR5-tropic isolates” value is reported as “restricted activity against CCR5-tropic isolates”; the “activity against CXCR4-using (R5X4 and X4) isolates” value is “inactive”. The “inhibition of HIV-1 BaL infection” value in the test on HIV-1 BaL is on record as “dose-dependent HIV-1 inhibition”.
As to “Tys173: pV2α version bearing a single sulfated tyrosine at position 173 (KVQKE[sY]ALFYELDIVPID)”, the “inhibition of HIV-1 BaL infection” value in the test with HIV-1 BaL was “exhibited antiviral activity”.
“Tys177: pV2α version bearing a single sulfated tyrosine at position 177 (KVQKEYALF[sY]ELDIVPID)”: in the test with HIV-1 BaL, the “inhibition of HIV-1 BaL infection” value is given as “exhibited antiviral activity”. Moreover, the “relative potency in inhibition of HIV-1 BaL infection” value in the test on HIV-1 BaL (primary CD4+ T cells, singly vs doubly sulfated peptides) is listed as “more potent than Tys173”.
